Laboratory results reported in ChEMBL document CHEMBL1795276, “Synthesis and biological testing of novel pyridoisothiazolones as histone acetyltransferase inhibitors” (Bioorg Med Chem, 2011).
Active and inactive are the calls of the source. The rule behind the calls is not given here.

What was measured:
[1] = target: T1, Histone acetyltransferase KAT2B (Homo sapiens, UniProt Q92831); assay: Inhibition of histone acetylase activity of human recombinant PCAF expressed in Escherichia coli at 50 uM using biotinylated oligopeptide sequences from histone H3 (1-21) substrate by In-vitro time-resolved fluorescence immunosorbent acetyltransferase assay
Summary of the method: (§1)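 His-tagged human PCAF from E. coli (IPTG induction at 18 °C overnight), purified on Ni-NTA and stored at pH 6.0. Enzyme was preincubated with inhibitor in DMSO for 10 min at 30 °C in HAT buffer pH 7.5 (0.1% BSA, 0.8% Triton X-100, 100 mM HEPES). Reaction on 20 pmol/well biotinylated H3 1–21 bound to a streptavidin plate, with 100 µM acetyl-CoA final, 1 h at 30 °C. Detection with anti-acetylhistone H3 antibody, then Eu-labelled secondary antibody; time-resolved fluorescence at 340/615 nm. IC50 from RFU plotted against log concentration.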
Target sequence in this assay (Q92831 whole entry, looked up): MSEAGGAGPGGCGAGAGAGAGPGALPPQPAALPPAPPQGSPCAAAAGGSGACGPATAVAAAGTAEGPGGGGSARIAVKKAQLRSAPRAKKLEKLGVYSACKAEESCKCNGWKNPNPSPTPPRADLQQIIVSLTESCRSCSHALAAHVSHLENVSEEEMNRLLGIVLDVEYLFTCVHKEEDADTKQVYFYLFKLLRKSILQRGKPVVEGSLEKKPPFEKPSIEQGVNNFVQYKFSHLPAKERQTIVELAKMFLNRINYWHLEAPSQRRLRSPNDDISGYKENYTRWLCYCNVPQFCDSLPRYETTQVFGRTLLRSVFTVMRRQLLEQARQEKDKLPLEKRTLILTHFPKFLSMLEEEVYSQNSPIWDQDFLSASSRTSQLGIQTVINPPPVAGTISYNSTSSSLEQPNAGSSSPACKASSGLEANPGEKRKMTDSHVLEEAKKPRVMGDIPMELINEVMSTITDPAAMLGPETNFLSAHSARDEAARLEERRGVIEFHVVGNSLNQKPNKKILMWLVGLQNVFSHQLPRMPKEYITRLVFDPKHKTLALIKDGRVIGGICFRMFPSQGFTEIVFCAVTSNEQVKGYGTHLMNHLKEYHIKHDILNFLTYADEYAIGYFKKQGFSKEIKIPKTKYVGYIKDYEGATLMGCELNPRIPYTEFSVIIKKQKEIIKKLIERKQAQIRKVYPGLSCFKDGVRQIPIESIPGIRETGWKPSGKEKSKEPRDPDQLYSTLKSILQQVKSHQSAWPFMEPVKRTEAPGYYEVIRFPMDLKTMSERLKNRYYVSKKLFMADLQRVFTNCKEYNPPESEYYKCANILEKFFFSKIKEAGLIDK

[2] = test system: SK-N-SH; assay: Growth inhibition of human SK-N-SH cells by CellTiter-96 Aqueous Non-radioactive cell proliferation assay; type: functional
Summary of the method: (§2)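 SK-N-SH neuroblastoma cells were grown in low-glucose DMEM with 10% FBS, 2 mM L-glutamine and 1% penicillin-streptomycin, and seeded at 5000/well. Compound or DMSO vehicle was added after 24 h, in triplicate.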

[3] = test system: HCT-116; assay: Growth inhibition of human HCT116 cells by CellTiter-96 Aqueous Non-radioactive cell proliferation assay; type: functional
Summary of the method: (§3)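 HCT116 cells were grown in high-glucose DMEM with 10% FBS, 2 mM L-glutamine, 1% non-essential amino acids and penicillin-streptomycin, and seeded at 4000/well. After 24 h, compound or DMSO vehicle was added; triplicates per concentration.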

[4] = target: T1, Histone acetyltransferase KAT2B; assay: Inhibition of histone acetylase activity of human recombinant PCAF expressed in Escherichia coli at 50 uM using biotinylated oligopeptide sequences from histone H4 (2-24) substrate by In-vitro time-resolved fluorescence immunosorbent acetyltransferase assay
Summary of the method: (§4)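 E. coli-expressed His-tagged human PCAF, Ni-NTA purified. Preincubated 10 min at 30 °C with inhibitor (DMSO solution) in HEPES 100 mM pH 7.5 with 0.1% BSA and 0.8% Triton X-100. Substrate was 20 pmol/well biotinylated H4 2–24 on streptavidin wells; 100 µM acetyl-CoA final; incubation steps 1 h at 30 °C. Acetylation read with anti-acetyl-lysine primary antibody and Eu-labelled anti-rabbit secondary, by time-resolved fluorescence at 340/615 nm; IC50 from RFU versus log concentration.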
Target sequence in this assay (Q92831 whole entry, looked up): as above

[5] = target: T1, Histone acetyltransferase KAT2B; assay: Inhibition of histone acetylase activity of human recombinant PCAF expressed in Escherichia coli using biotinylated oligopeptide sequences from histone H3 (1-21) substrate by In-vitro time-resolved fluorescence immunosorbent acetyltransferase assay; summary of the method: as §1
Target sequence in this assay (Q92831 whole entry): as the sequence (Q92831 whole entry, looked up) above

[6] = target: T1, Histone acetyltransferase KAT2B; assay: Inhibition of histone acetylase activity of human recombinant PCAF expressed in Escherichia coli at 25 uM using biotinylated oligopeptide sequences from histone H3 (1-21) substrate by In-vitro time-resolved fluorescence immunosorbent acetyltransferase assay; summary of the method: as §1
Target sequence in this assay (Q92831 whole entry, looked up): as above

[7] = target: T1, Histone acetyltransferase KAT2B; assay: Inhibition of histone acetylase activity of human recombinant PCAF expressed in Escherichia coli using biotinylated oligopeptide sequences from histone H4 (2-24) substrate by In-vitro time-resolved fluorescence immunosorbent acetyltransferase assay; summary of the method: as §4
Target sequence in this assay (Q92831 whole entry): as the sequence (Q92831 whole entry, looked up) above

[8] = test system: HCT-116; assay: Growth inhibition of human HCT116 cells at 25 uM by CellTiter-96 Aqueous Non-radioactive cell proliferation assay; type: functional; conditions: read-out: GI; summary of the method: as §3
[9] = target: T1, Histone acetyltransferase KAT2B; assay: Inhibition of histone acetylase activity of human recombinant PCAF expressed in Escherichia coli at 200 uM using biotinylated oligopeptide sequences from histone H4 (2-24) substrate by In-vitro time-resolved fluorescence immunosorbent acetyltransferase assay; summary of the method: as §4
Target sequence in this assay (Q92831 whole entry, looked up): as above

[10] = target: T1, Histone acetyltransferase KAT2B; assay: Inhibition of histone acetylase activity of human recombinant PCAF expressed in Escherichia coli at 300 uM using biotinylated oligopeptide sequences from histone H3 (1-21) substrate by In-vitro time-resolved fluorescence immunosorbent acetyltransferase assay; summary of the method: as §1
Target sequence in this assay (Q92831 whole entry, looked up): as above

[11] = test system: SK-N-SH; assay: Growth inhibition of human SK-N-SH cells at 40 uM by CellTiter-96 Aqueous Non-radioactive cell proliferation assay; type: functional; conditions: read-out: GI; summary of the method: as §2
[12] = test system: HCT-116; assay: Growth inhibition of human HCT116 cells at 40 uM by CellTiter-96 Aqueous Non-radioactive cell proliferation assay; type: functional; conditions: read-out: GI; summary of the method: as §3
[13] = test system: SK-N-SH; assay: Growth inhibition of human SK-N-SH cells at 10 uM by CellTiter-96 Aqueous Non-radioactive cell proliferation assay; type: functional; conditions: read-out: GI; summary of the method: as §2
[14] = test system: MCF7; assay: Growth inhibition of human MCF7 cells by CellTiter-96 Aqueous Non-radioactive cell proliferation assay; type: functional
Summary of the method: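 MCF-7 cells were grown in RPMI-1640 with 10% FBS, 2 mM L-glutamine and penicillin-streptomycin, and seeded at 5000/well. Compounds or DMSO were added after 24 h; three replicates per concentration.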

[15] = test system: SK-N-SH; assay: Growth inhibition of human SK-N-SH cells at 5 to 25 uM incubated for 6 to 72 hrs by CellTiter-96 Aqueous Non-radioactive cell proliferation assay; type: functional, cell-based
Summary of the method: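 Time course in SK-N-SH cells (5000/well, low-glucose DMEM with 10% FBS). Compound at 5, 10 or 25 µM was added 24 h after seeding, and growth was followed up to 72 h of incubation by CellTiter 96 AQueous absorbance, relative to DMSO control.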

[16] = target: T1, Histone acetyltransferase KAT2B; assay: Inhibition of histone acetylase activity of human recombinant PCAF expressed in Escherichia coli using biotinylated oligopeptide sequences from histone H3 (1-21) substrate in presence of 1 mmol/L DTT by In-vitro time-resolved fluorescence immunosorbent acetyltransferase assay
Target sequence in this assay (Q92831 whole entry, looked up): as above

[17] = target: T1, Histone acetyltransferase KAT2B; assay: Inhibition of histone acetylase activity of human recombinant PCAF expressed in Escherichia coli at 10 uM using biotinylated oligopeptide sequences from histone H3 (1-21) substrate by In-vitro time-resolved fluorescence immunosorbent acetyltransferase assay; summary of the method: as §1
[18] = test system: SK-N-SH; assay: Growth inhibition of human SK-N-SH cells at 25 uM by CellTiter-96 Aqueous Non-radioactive cell proliferation assay; type: functional; conditions: read-out: GI; summary of the method: as §2
[19] = test system: SK-N-SH; assay: Growth inhibition of human SK-N-SH cells at 100 uM by CellTiter-96 Aqueous Non-radioactive cell proliferation assay; type: functional; conditions: read-out: GI; summary of the method: as §2
[20] = test system: HCT-116; assay: Growth inhibition of human HCT116 cells at 100 uM by CellTiter-96 Aqueous Non-radioactive cell proliferation assay; type: functional; conditions: read-out: GI; summary of the method: as §3
[21] = test system: SK-N-SH; assay: Growth inhibition of human SK-N-SH cells at 20 uM by CellTiter-96 Aqueous Non-radioactive cell proliferation assay; type: functional; conditions: read-out: GI; summary of the method: as §2
[22] = test system: HCT-116; assay: Growth inhibition of human HCT116 cells at 20 uM by CellTiter-96 Aqueous Non-radioactive cell proliferation assay; type: functional; conditions: read-out: GI; summary of the method: as §3

Compound | GI50 [2] [µM] | IC50 [5] [µM] | inhibition of growth at 25 µM [8] [%] | other results
Cc1cc(C)c2c(=O)n(CC(=O)Nc3ccc(Cl)cc3)sc2n1 | 22.1 | – | – | inhibition [1]: 38%; GI50 [3]: 35.8 µM
O=c1c2cccnc2sn1-c1ccccc1 | – | 7.85 | – | inhibition [4]: 88%
O=C1/C(=C/c2ccc3c(c2)OCO3)C(=S)SN1Cc1ccco1 | – | – | – | inhibition [6]: < 5%
O=c1c2cc([N+](=O)[O-])cnc2sn1-c1ccc([N+](=O)[O-])cc1 | – | 11.8 | – | IC50 [7]: 15.8 µM
C=C(C)C(C(=O)OC)n1scc(NCc2ccccc2)c1=O (stereo not given) | – | – | – | inhibition [9]: 20%; inhibition [10]: 48%
O=c1c2cccnc2sn1Cc1ccc(F)cc1 | – | 86.3 | – | –
O=C(Cn1sc2cc(F)ccc2c1=O)Nc1nc(-c2ccccc2)cs1 | – | – | – | inhibition [1]: 21%; inhibition of growth at 40 µM [11]: < 5%; inhibition of growth at 40 µM [12]: < 5%
COc1cccc(Cn2sc3ncccc3c2=O)c1 | – | 22.2 | 42 | inhibition of growth at 10 µM [13]: 26%
Oc1nsc2ncccc12 | – | – | – | inhibition [1]: 17%
O=c1c2cc([N+](=O)[O-])cnc2sn1-c1ccc(Oc2ccccc2)cc1 | – | – | < 10 | inhibition [17]: 48%; inhibition of growth at 25 µM [18]: < 5%
O=c1c2cccnc2sn1Cc1ccc(Cl)cc1 | – | 17.5 | 97 | inhibition of growth at 10 µM [13]: 20%
O=c1c2cccnc2sn1Cc1ccccc1 | – | 23 | – | –
CCCCc1ccc(-n2sc3ncc(-c4ccccc4)cc3c2=O)cc1 | – | – | 33 | inhibition [6]: 49%; inhibition of growth at 25 µM [18]: 55%
O=c1c2cccnc2sn1Cc1ccc(F)c(F)c1 | – | 101 | – | –
Cc1ccc(Cn2sc3ncccc3c2=O)cc1 | – | 27.9 | 79 | inhibition of growth at 10 µM [13]: 31%
Cc1cnc2sn(-c3ccc(Oc4ccccc4)cc3)c(=O)c2c1 | – | 12.9 | 29 | inhibition of growth at 25 µM [18]: 32%
O=C1c2cccnc2S(=O)(=O)N1Cc1ccc(Cl)c(Cl)c1 | – | – | – | inhibition [1]: 6%
O=c1c2ccccc2sn1-c1nc2ccccc2s1 | – | – | – | inhibition [1]: 46%
CCCCc1ccc(-n2sc3ncccc3c2=O)cc1 | 8.93 | 15.9 | 21 | –
O=c1c2cccnc2[s+]([O-])n1Cc1ccc(Cl)c(Cl)c1 (stereo not given) | – | – | – | inhibition [1]: 11%
Cc1cnc2sn(-c3ccc([N+](=O)[O-])cc3)c(=O)c2c1 | – | 15.3 | – | IC50 [7]: 2.72 µM
O=c1c2cccnc2sn1Cc1ccc(C(F)(F)F)cc1 | 0.48 | 130 | 38 | IC50 [7]: 25.5 µM; GI50 [14]: 30.2 µM
Cc1cc(C)c2c(=O)n(CC(=O)Nc3ccc(F)cc3C)sc2n1 | 25.7 | – | – | inhibition [1]: 48%; GI50 [3]: 22.6 µM

Further molecules by falling IC50 [5], results first:

GI50 [2] [µM] | IC50 [5] [µM] | Compound | inhibition of growth at 25 µM [8] [%] | other results
– | 7.66 | O=c1c2ccc([N+](=O)[O-])cc2sn1Cc1ccccc1 | – | IC50 [7]: 51.3 µM
9.53 | 6.94 | O=c1c2cccnc2sn1Cc1ccc(Cl)c(Cl)c1 | – | GI50 [3]: 15.8 µM
12.2 | 6.51 | COc1ccc(-n2sc3ncc(C)cc3c2=O)cc1 | 40 | –
– | 5.9 | O=c1c2cccnc2sn1-c1ccc(F)c(F)c1 | – | –
19.2 | 5.71 | COc1ccc(-n2sc3ncccc3c2=O)cc1 | 29 | –
– | 5.03 | COc1cccc(-n2sc3ncccc3c2=O)c1 | – | –
53.5 | 4.91 | O=c1c2cc([N+](=O)[O-])cnc2sn1-c1ccc(Br)cc1 | – | IC50 [7]: 0.86 µM; GI50 [14]: 44.2 µM
23.2 | 4.8 | O=c1ccsn1-c1ccc(Cl)c([N+](=O)[O-])c1 | – | –
6.2 | 4.63 | Cc1ccc(-n2sc3ncccc3c2=O)cc1 | 20 | inhibition [4]: 75%
– | 4.57 | O=c1c2cccnc2sn1-c1ccc(Cl)c(Cl)c1 | – | inhibition [4]: 91%; inhibition of growth at 20 µM [21]: 37%; inhibition of growth at 20 µM [22]: 56%
– | 4.43 | O=c1c2cccnc2sn1-c1ccc(Br)cc1 | – | –
– | 4.1 | O=c1c2cccnc2sn1-c1ccc([N+](=O)[O-])cc1 | – | IC50 [7]: 2.99 µM
– | 3.69 | Cc1ccc(-n2sc3cc(F)ccc3c2=O)cc1 | – | inhibition of growth at 100 µM [19]: 35%; inhibition of growth at 100 µM [20]: 49%
16.1 | 3.53 | O=c1c2cccnc2sn1-c1ccc(Cl)cc1 | 23 | inhibition [4]: 87%
– | 3.42 | COc1ccc(-n2sc3ncc([N+](=O)[O-])cc3c2=O)cc1 | – | IC50 [7]: 1.83 µM; inhibition [16]: inactive
21.3 | 2.99 | Cc1cnc2sn(-c3ccc(Br)cc3)c(=O)c2c1 | < 5 | –
10.3 | 1.64 | O=c1c2cccnc2sn1-c1ccc(F)cc1 | 28 | IC50 [7]: 0.72 µM; GI50 [14]: 37.2 µM; growth inhibition (GI) [15]: Dose-dependent effect
